Our source for the inhibition and IC50 values is ChEMBL document CHEMBL4368879, “Crystallographic and SAR analyses reveal the high requirements needed to selectively and potently inhibit SIRT2 deacetylase and decanoylase” (Medchemcomm, 2019).

By inhibition is commonly meant the drop in the measured response relative to a control, in per cent. The term IC50 denotes the concentration that gives 50% inhibition.

Active and inactive are the calls of the source. No cut-off for these calls is given here.

Sequence of NAD-dependent protein deacylase sirtuin-5, mitochondrial (Homo sapiens) (Q9NXA8 37-310 limits assumed): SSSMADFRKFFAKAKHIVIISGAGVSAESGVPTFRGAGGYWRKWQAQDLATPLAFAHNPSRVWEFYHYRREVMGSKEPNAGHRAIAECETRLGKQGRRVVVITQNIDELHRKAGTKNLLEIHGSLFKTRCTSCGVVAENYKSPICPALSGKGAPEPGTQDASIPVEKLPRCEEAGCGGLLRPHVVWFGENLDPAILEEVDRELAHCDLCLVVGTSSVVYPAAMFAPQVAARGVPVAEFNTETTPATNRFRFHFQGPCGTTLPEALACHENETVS

The first assay concerns the target T1, NAD-dependent protein deacetylase sirtuin-2 (Homo sapiens) (UniProt Q8IXJ6).
T1 sequence (whole entry): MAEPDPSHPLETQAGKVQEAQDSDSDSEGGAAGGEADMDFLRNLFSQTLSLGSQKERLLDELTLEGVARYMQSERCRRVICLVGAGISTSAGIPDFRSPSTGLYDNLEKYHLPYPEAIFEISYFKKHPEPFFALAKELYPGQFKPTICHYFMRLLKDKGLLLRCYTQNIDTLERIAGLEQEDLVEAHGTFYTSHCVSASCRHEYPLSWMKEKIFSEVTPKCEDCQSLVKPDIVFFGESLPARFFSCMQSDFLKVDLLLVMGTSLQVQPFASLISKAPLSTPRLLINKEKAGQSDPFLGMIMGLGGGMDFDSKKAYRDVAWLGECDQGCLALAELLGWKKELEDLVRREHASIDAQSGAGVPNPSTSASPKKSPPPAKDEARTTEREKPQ
In words: Inhibition of recombinant SIRT2 (unknown origin) using ETDK(Ca)AMC as substrate assessed as reduction in decanoylase activity at 10 uM after 2 hrs in presence of NAD+ by fluorescence assay relative to control. The gist of the method: (§1)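 Fluorogenic sirtuin assay in 25 mM Tris–HCl pH 8.0, 150 mM NaCl, 10% glycerol. Enzyme at 0.1 μM with 10 μM substrate (RLIK(Ac)AMC or ETDK(Ca)AMC) and 400 μM NAD+, 2 h at 25 °C with shaking. Reaction stopped with a trypsin plus 4 mM nicotinamide solution, then 30 min more at 25 °C. Fluorescence read on a plate reader.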
Turning to `Cc1cccc(Sc2ccc(NC(=O)CSc3nc(C)cc(C)n3)cc2)c1`, the inhibition came to 54%.

Turning to `COc1ccc(Sc2ccc(NC(=O)CSc3nc(C)cc(C)n3)cc2)cc1`, the inhibition stood at 20%.

Take `Cc1cc(C)nc(SCC(=O)Nc2ccc([S+]([O-])c3ccccc3)cc2)n1` (centres undefined): the inhibition came out at 4%.

Take `Cc1cc(C)nc(SCC(=O)Nc2cccc(Sc3ccccc3)c2)n1`: the inhibition is 5%.

As for `Cc1ccc(Sc2ccc(NC(=O)CSc3nc(C)cc(C)n3)cc2)cc1`, the inhibition is 10%.

As for `CC(=O)c1ccc(Sc2ccc(NC(=O)CSc3nc(C)cc(C)n3)cc2)cc1`, the inhibition worked out at 8%.

For `COc1cccc(Sc2ccc(NC(=O)CSc3nc(C)cc(C)n3)cc2)c1`, the inhibition was 70%.

As for `Cc1cc(C)nc(SCC(=O)Nc2ccc(S(=O)(=O)c3ccccc3)cc2)n1`, the inhibition is 5%.

Another assay addresses T1, NAD-dependent protein deacetylase sirtuin-2 (Homo sapiens). In words: Inhibition of recombinant SIRT2 (unknown origin) using RLIK(Ac)AMC as substrate assessed as reduction in deacetylase activity at 10 uM after 2 hrs in presence of NAD+ by fluorescence assay relative to control. The method, boiled down:
as §1
Take `Cc1cccc(Sc2ccc(NC(=O)CSc3nc(C)cc(C)n3)cc2)c1`: the inhibition was determined as 70%.

For the compound `COc1ccc(Sc2ccc(NC(=O)CSc3nc(C)cc(C)n3)cc2)cc1`, the inhibition was 55%.

As to `Cc1cc(C)nc(SCC(=O)Nc2ccc([S+]([O-])c3ccccc3)cc2)n1` (centres undefined), the inhibition amounted to 5%.

As for `Cc1cc(C)nc(SCC(=O)Nc2cccc(Sc3ccccc3)c2)n1`, the inhibition was 65%.

Turning to `Cc1ccc(Sc2ccc(NC(=O)CSc3nc(C)cc(C)n3)cc2)cc1`, the inhibition is 30%.

As for `CC(=O)c1ccc(Sc2ccc(NC(=O)CSc3nc(C)cc(C)n3)cc2)cc1`, the inhibition is 6%.

On to `COc1cccc(Sc2ccc(NC(=O)CSc3nc(C)cc(C)n3)cc2)c1`, for which the inhibition is 80%.

As for `Cc1cc(C)nc(SCC(=O)Nc2ccc(S(=O)(=O)c3ccccc3)cc2)n1`, the inhibition stood at 8%.

Another assay shares this target. Briefly: Inhibition of recombinant SIRT2 (unknown origin) using ETDK(Ca)AMC as substrate assessed as reduction in decanoylase activity at 100 uM after 2 hrs in presence of NAD+ by fluorescence assay relative to control. The method, boiled down:
as §1
`Cc1cccc(Sc2ccc(NC(=O)CSc3nc(C)cc(C)n3)cc2)c1`: the inhibition was found to be 65%.

Consider `COc1ccc(Sc2ccc(NC(=O)CSc3nc(C)cc(C)n3)cc2)cc1`, for which the inhibition worked out at 58%.

For `Cc1cc(C)nc(SCC(=O)Nc2ccc([S+]([O-])c3ccccc3)cc2)n1` (centres undefined), the inhibition was 23%.

Consider `Cc1cc(C)nc(SCC(=O)Nc2cccc(Sc3ccccc3)c2)n1`, for which the inhibition was 30%.

Regarding `Cc1ccc(Sc2ccc(NC(=O)CSc3nc(C)cc(C)n3)cc2)cc1`, the inhibition is 70%.

`CC(=O)c1ccc(Sc2ccc(NC(=O)CSc3nc(C)cc(C)n3)cc2)cc1`: the inhibition was 35%.

Consider `COc1cccc(Sc2ccc(NC(=O)CSc3nc(C)cc(C)n3)cc2)c1`, for which the inhibition turned out to be 80%.

Take `Cc1cc(C)nc(SCC(=O)Nc2ccc(S(=O)(=O)c3ccccc3)cc2)n1`: the inhibition stood at 18%.

The next assay has the same target. Briefly: Inhibition of recombinant SIRT2 (unknown origin) using RLIK(Ac)AMC as substrate assessed as reduction in deacetylase activity at 100 uM after 2 hrs in presence of NAD+ by fluorescence assay relative to control. The gist of the method:
as §1
With `Cc1cccc(Sc2ccc(NC(=O)CSc3nc(C)cc(C)n3)cc2)c1`, the inhibition is 76%.

As for `COc1ccc(Sc2ccc(NC(=O)CSc3nc(C)cc(C)n3)cc2)cc1`, the inhibition was 65%.

Regarding `Cc1cc(C)nc(SCC(=O)Nc2ccc([S+]([O-])c3ccccc3)cc2)n1` (centres undefined), the inhibition came to 40%.

For `Cc1cc(C)nc(SCC(=O)Nc2cccc(Sc3ccccc3)c2)n1`, the inhibition came to 73%.

For the compound `Cc1ccc(Sc2ccc(NC(=O)CSc3nc(C)cc(C)n3)cc2)cc1`, the inhibition was found to be 63%.

In the case of `CC(=O)c1ccc(Sc2ccc(NC(=O)CSc3nc(C)cc(C)n3)cc2)cc1`, the inhibition amounted to 5%.

As to `COc1cccc(Sc2ccc(NC(=O)CSc3nc(C)cc(C)n3)cc2)c1`, the inhibition worked out at 85%.

For the compound `Cc1cc(C)nc(SCC(=O)Nc2ccc(S(=O)(=O)c3ccccc3)cc2)n1`, the inhibition was 50%.

A further assay deals with NAD-dependent protein deacylase sirtuin-5, mitochondrial (Homo sapiens) (UniProt Q9NXA8). In words: Inhibition of recombinant SIRT5 (unknown origin) using RLIK(Ac)AMC as substrate assessed as reduction in deacetylase activity after 2 hrs in presence of NAD+ by fluorescence assay. The method, boiled down:
as §1
For `COc1cccc(Sc2ccc(NC(=O)CSc3nc(C)cc(C)n3)cc2)c1`, the inhibition result was “inactive”.

The target in the next assay is T2, NAD-dependent protein deacetylase sirtuin-1 (Homo sapiens) (UniProt Q96EB6).
T2 sequence (whole entry): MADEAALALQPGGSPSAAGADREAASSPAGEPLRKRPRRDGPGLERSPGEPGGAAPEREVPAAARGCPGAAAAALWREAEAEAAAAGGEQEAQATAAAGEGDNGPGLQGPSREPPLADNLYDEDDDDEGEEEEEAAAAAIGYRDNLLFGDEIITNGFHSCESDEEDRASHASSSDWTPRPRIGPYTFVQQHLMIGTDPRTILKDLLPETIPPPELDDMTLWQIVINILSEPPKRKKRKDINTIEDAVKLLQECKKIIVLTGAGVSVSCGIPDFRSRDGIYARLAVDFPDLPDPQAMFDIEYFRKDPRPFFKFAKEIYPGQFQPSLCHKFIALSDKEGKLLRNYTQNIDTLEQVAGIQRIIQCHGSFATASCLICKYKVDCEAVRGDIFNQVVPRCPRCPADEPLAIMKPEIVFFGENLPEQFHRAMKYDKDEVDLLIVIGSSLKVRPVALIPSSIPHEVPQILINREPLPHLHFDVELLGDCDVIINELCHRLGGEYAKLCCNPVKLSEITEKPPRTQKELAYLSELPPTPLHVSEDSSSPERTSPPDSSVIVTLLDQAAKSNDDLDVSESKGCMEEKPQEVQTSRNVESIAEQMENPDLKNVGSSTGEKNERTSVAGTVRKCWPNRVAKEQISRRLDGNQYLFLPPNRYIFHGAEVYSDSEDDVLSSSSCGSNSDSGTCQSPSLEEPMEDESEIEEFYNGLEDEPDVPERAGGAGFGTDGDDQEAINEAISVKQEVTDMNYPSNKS
In words: Inhibition of recombinant SIRT1 (unknown origin) using RLIK(Ac)AMC as substrate assessed as reduction in deacetylase activity after 2 hrs in presence of NAD+ by fluorescence assay. The method, boiled down: as §1
In the case of `COc1cccc(Sc2ccc(NC(=O)CSc3nc(C)cc(C)n3)cc2)c1`, the inhibition result is “inactive”.

The target in another assay is T2, NAD-dependent protein deacetylase sirtuin-1 (Homo sapiens). In words: Inhibition of recombinant SIRT1 (unknown origin) using ETDK(Ca)AMC as substrate assessed as reduction in decanoylase activity after 2 hrs in presence of NAD+ by fluorescence assay. The method, boiled down: as §1
With `COc1cccc(Sc2ccc(NC(=O)CSc3nc(C)cc(C)n3)cc2)c1`, the inhibition entry is “inactive”.

The target of a further assay is NAD-dependent protein deacylase sirtuin-6 (Homo sapiens) (UniProt Q8N6T7). In words: Inhibition of recombinant SIRT6 (unknown origin) using RLIK(Ac)AMC as substrate assessed as reduction in deacetylase activity after 2 hrs in presence of NAD+ by fluorescence assay. The method, boiled down:
as §1
With `COc1cccc(Sc2ccc(NC(=O)CSc3nc(C)cc(C)n3)cc2)c1`, the inhibition entry was “inactive”.

Another assay addresses T3, NAD-dependent protein deacetylase sirtuin-3, mitochondrial (Homo sapiens) (UniProt Q9NTG7).
T3 sequence (whole entry): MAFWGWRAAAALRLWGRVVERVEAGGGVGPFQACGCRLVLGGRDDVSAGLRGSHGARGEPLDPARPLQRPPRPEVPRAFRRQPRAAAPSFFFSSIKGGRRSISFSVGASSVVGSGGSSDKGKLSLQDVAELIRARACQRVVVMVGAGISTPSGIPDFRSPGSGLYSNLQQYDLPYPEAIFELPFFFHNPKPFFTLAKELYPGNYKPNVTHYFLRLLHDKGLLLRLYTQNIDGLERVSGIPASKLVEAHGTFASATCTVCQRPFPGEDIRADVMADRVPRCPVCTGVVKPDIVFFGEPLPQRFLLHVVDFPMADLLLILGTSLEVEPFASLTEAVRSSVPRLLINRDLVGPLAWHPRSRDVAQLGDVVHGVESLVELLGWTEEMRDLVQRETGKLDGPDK
In words: Inhibition of recombinant SIRT3 (unknown origin) using ETDK(Ca)AMC as substrate assessed as reduction in decanoylase activity after 2 hrs in presence of NAD+ by fluorescence assay. The method, boiled down:
as §1
Regarding `COc1cccc(Sc2ccc(NC(=O)CSc3nc(C)cc(C)n3)cc2)c1`, the inhibition entry was “inactive”.

The next assay concerns the target T3, NAD-dependent protein deacetylase sirtuin-3, mitochondrial (Homo sapiens). Briefly: Inhibition of recombinant SIRT3 (unknown origin) using RLIK(Ac)AMC as substrate assessed as reduction in deacetylase activity after 2 hrs in presence of NAD+ by fluorescence assay. The gist of the method:
as §1
On to `COc1cccc(Sc2ccc(NC(=O)CSc3nc(C)cc(C)n3)cc2)c1`, for which the inhibition result was “inactive”.

In the next assay the target is T4, NAD-dependent protein deacetylase sirtuin-2 (Homo sapiens, UniProt Q8IXJ6).
T4 sequence (Q8IXJ6 whole entry): T1 sequence (whole entry)
Briefly: Inhibition of recombinant SIRT2 (unknown origin) using RLIK(Ac)AMC as substrate assessed as reduction in deacetylase activity after 2 hrs in presence of NAD+ by fluorescence assay. The gist of the method:
as §1
On to `Cc1cc(C)nc(SCC(=O)Nc2cccc(Sc3ccccc3)c2)n1`, for which the IC50 turned out to be 6.65 µM.

As for `COc1cccc(Sc2ccc(NC(=O)CSc3nc(C)cc(C)n3)cc2)c1`, the IC50 came out at 0.7 µM.

The target in the next assay is NAD-dependent protein deacylase sirtuin-6 (Homo sapiens) (UniProt Q8N6T7). Briefly: Inhibition of recombinant SIRT6 (unknown origin) using ETDK(Ca)AMC as substrate assessed as reduction in decanoylase activity after 2 hrs in presence of NAD+ by fluorescence assay. The gist of the method: as §1
Sequence of NAD-dependent protein deacylase sirtuin-6 (Homo sapiens) (Q8N6T7 whole entry): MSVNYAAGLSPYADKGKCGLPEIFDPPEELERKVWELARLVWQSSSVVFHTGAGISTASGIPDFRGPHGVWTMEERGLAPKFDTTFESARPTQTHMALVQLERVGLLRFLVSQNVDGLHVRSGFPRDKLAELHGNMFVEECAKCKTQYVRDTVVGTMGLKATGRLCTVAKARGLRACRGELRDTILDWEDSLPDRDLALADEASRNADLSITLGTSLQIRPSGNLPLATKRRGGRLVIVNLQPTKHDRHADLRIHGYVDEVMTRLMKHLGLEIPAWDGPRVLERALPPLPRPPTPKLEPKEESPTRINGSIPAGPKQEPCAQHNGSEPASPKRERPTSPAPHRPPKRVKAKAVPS
Take `COc1cccc(Sc2ccc(NC(=O)CSc3nc(C)cc(C)n3)cc2)c1`: the inhibition result was “inactive”.

In another assay the target is NAD-dependent protein deacylase sirtuin-5, mitochondrial (Homo sapiens) (UniProt Q9NXA8). Briefly: Inhibition of recombinant SIRT5 (unknown origin) using ETDK(Ca)AMC as substrate assessed as reduction in decanoylase activity after 2 hrs in presence of NAD+ by fluorescence assay. The method, boiled down:
as §1
In the case of `COc1cccc(Sc2ccc(NC(=O)CSc3nc(C)cc(C)n3)cc2)c1`, the inhibition entry is “inactive”.

The target in a further assay is T4, NAD-dependent protein deacetylase sirtuin-2. In words: Inhibition of recombinant SIRT2 (unknown origin) using ETDK(Ca)AMC as substrate assessed as reduction in decanoylase activity after 2 hrs in presence of NAD+ by fluorescence assay. The gist of the method: as §1
In the case of `Cc1cc(C)nc(SCC(=O)Nc2cccc(Sc3ccccc3)c2)n1`, the IC50 came to 62.1 µM.

On to `COc1cccc(Sc2ccc(NC(=O)CSc3nc(C)cc(C)n3)cc2)c1`, for which the IC50 amounted to 8.33 µM.
